We go through seven molecules from ChEMBL document CHEMBL1135445, “4'-Arylpyrrolomorphinans: effect of a pyrrolo-N-benzyl substituent in enhancing delta-opioid antagonist activity” (J Med Chem, 2002).

Where “and” joins values, the source holds several entries; their conditions need not be identical. Equal values may be shown once. Bounds are passed on as bounds.

Assay [1] can be described thus: Selectivity ratio towards Opioid receptor kappa 1 to Opioid receptor delta 1.
Assay [2] addresses T1, Kappa-type opioid receptor (Homo sapiens, UniProt P41145). Kind of assay: Binding affinity towards recombinant human Opioid receptor kappa 1 transfected in to CHO cells for the displacement of [3H]U-69593. The class given is cell-based. In a few lines: (§1)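 Radioligand displacement (Ki) at cloned human opioid receptors expressed in CHO cells. Radioligands: [3H]DAMGO for mu, [3H]Cl-DPDPE for delta, [3H]U69593 for kappa.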
(Displacement assays read how much labelled ligand stays bound in the presence of the test substance.)

Assay [3] has as its target T2, Delta-type opioid receptor (Homo sapiens, UniProt P41143). Kind of assay: Binding affinity towards recombinant human Opioid receptor delta 1 transfected in to CHO cells for the displacement of [3H]Cl-DPDPE (delta). In kind it is cell-based. In a few lines:
as §1

For assay [4], the target named is T3, Mu-type opioid receptor (Homo sapiens, UniProt P35372). Kind of assay: Binding affinity towards recombinant human Opioid receptor mu 1 transfected in to CHO cells for the displacement of [3H]DAMGO (mu). In kind it is cell-based. Summed up:
as §1

Assay [5] concerns the target Opioid receptors; mu & delta (Homo sapiens) (UniProt P41143+P35372). Kind of assay: Selectivity ratio of Opioid receptor mu 1 to Opioid receptor delta 1. In kind it is protein assay.
Assay [6] concerns the target T2, Delta-type opioid receptor. Kind of assay: The antagonistic activity tested in [35S]GTP-gamma-S, Recombinant Human Opioid receptor delta 1 transfected in to CHO cells for the displacement of [3H]Cl-DPDPE (delta). The class given is functional, cell-based. Summed up:
(§2)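 [35S]GTPγS binding in CHO cells expressing cloned human opioid receptors. Antagonist affinity (Ke) was derived from the compound's blockade of a standard agonist: DAMGO at mu, Cl-DPDPE at delta, U69593 at kappa.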
(In general: GTPγS is a poorly hydrolysed GTP analogue; its binding reports G protein activation.)

The target of assay [7] is T3, Mu-type opioid receptor. Nature of the assay: The antagonistic activity tested in [35S]-GTP-gamma S Recombinant Human Opioid receptor mu 1 transfected in to CHO cells for the displacement of [3H]DAMGO (mu). In kind it is functional, cell-based. In a few lines:
as §2

The target of assay [8] is T1, Kappa-type opioid receptor. Kind of assay: The antagonistic activity of compound was tested in [35S]GTP-gamma-S, Recombinant Human Opioid receptor kappa 1 transfected in to CHO cells for the displacement of [3H]U-69593. In kind it is functional, cell-based. Summed up:
as §2

For assay [9], the target named is T2, Delta-type opioid receptor. Nature of the assay: Partial agonist activity tested in [35S]GTP-gamma-S, Recombinant Human Opioid receptor delta 1 transfected in to CHO cells for the displacement of [3H]Cl-DPDPE (delta). In kind it is functional, cell-based.
In assay [10] the target is T1, Kappa-type opioid receptor. Kind of assay: Binding affinity towards recombinant human Opioid receptor kappa 1 transfected in to CHO cells for the displacement of […]. In kind it is cell-based. In a few lines: as §1
The target of assay [11] is T2, Delta-type opioid receptor. Kind of assay: The antagonistic activity tested in [35S]GTP-gamma-S, Recombinant Human Opioid receptor delta 1 in to CHO cells for the displacement of [3H]Cl-DPDPE (delta). In kind it is functional, cell-based. Summed up: as §2
For assay [12], the target named is T3, Mu-type opioid receptor. Nature of the assay: Selectivity ratio Opioid receptor mu 1 to Opioid receptor delta 1.
The target of assay [13] is T3, Mu-type opioid receptor. Nature of the assay: The partial agonist activity tested in [35S]-GTP-gamma S Recombinant Human Opioid receptor mu 1 transfected in to CHO cells for the displacement of [3H]-DAMGO (mu). The class given is functional, cell-based.
In assay [14] the target is T2, Delta-type opioid receptor. Kind of assay: Binding affinity towards recombinant humanOpioid receptor delta 1 transfected in to CHO cells for the displacement of [3H]Cl-DPDPE (delta). In kind it is cell-based. Summed up:
as §1

T1 sequence (P41145 whole entry): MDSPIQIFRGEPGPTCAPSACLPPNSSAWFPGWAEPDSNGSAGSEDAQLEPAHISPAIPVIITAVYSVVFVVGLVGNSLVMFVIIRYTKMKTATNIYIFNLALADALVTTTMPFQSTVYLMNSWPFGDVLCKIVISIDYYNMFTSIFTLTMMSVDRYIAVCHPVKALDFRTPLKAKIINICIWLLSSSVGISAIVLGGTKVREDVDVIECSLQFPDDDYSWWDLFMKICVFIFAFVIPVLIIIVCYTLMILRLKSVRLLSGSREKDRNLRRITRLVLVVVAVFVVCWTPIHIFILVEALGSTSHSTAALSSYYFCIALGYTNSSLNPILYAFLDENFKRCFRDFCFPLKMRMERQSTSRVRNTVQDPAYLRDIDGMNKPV
Sequence of Opioid receptors; mu & delta (Homo sapiens) (P35372 whole entry, looked up): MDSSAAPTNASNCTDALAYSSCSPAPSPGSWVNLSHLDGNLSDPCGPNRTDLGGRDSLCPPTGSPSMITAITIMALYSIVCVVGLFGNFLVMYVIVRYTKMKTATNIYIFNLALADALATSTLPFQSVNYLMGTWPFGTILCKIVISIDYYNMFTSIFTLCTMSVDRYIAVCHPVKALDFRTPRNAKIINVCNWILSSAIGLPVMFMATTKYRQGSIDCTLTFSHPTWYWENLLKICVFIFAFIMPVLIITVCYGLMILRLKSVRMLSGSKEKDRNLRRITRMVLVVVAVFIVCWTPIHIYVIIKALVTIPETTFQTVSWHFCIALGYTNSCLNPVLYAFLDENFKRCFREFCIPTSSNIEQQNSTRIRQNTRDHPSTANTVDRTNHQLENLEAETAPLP
Sequence of Opioid receptors; mu & delta (Homo sapiens) (P41143 whole entry, looked up): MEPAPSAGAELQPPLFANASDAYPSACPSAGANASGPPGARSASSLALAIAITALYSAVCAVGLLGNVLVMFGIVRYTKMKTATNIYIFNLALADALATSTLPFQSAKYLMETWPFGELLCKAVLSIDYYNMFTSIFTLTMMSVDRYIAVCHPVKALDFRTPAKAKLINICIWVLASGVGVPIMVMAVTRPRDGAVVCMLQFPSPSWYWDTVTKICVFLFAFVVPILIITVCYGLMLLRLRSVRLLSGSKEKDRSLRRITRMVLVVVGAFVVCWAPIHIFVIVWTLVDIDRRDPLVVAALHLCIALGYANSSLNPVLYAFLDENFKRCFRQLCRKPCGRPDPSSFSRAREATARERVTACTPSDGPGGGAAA
T3 sequence (P35372 whole entry): as the sequence (P35372 whole entry, looked up) above
T2 sequence (P41143 whole entry): as the sequence (P41143 whole entry, looked up) above

As a reminder, the Ki is a dissociation constant, usually derived from enzyme kinetics or from competition with a known ligand. On to `COc1ccc2c3c1O[C@H]1c4c(c(-c5ccccc5)cn4Cc4ccccc4)C[C@@]4(O)C(C2)N(C)CC[C@]314`, for which the Ratio in assay [1] and in assay [5] was above 31 in each case. Moreover, the inhibition constant (Ki) in assay [2] is above 10000 nM; in assay [3], 322 nM; in assay [4], above 10000 nM.

Regarding `Oc1ccc2c3c1O[C@H]1c4[nH]c5ccccc5c4C[C@@]4(O)[C@@H](C2)N(CC2CC2)CC[C@]314`, the Ke in [6] stood at 0.11 nM; in assay [7], 4.26 nM; in assay [8] it was 4.95 nM.

One may read the EC50 as the concentration needed to bring the measured effect to its halfway point. Turning to `CN1CC[C@]23c4c5ccc(O)c4O[C@H]2c2c(c(-c4ccccc4)cn2Cc2ccccc2)C[C@@]3(O)C1C5`, the Ratio in [1] amounted to 1.6; in [5], 0.43. Moreover, the Ki in assay [2] stood at 187 nM; in [3], 116 nM; in assay [4], 49.5 nM. Also, in assay [9], the EC50 worked out at 55.2 nM. Besides, the Ke stood at 14.1 nM in assay [7] and 1160 nM in assay [8].

Turning to `Cc1c(-c2ccccc2)c2c(n1Cc1ccccc1)[C@@H]1Oc3c(O)ccc4c3[C@@]13CCN(CC1CC1)C(C4)[C@]3(O)C2`, the Ki in [10] was found to be 183 nM; in assay [3], 17.3 nM; in [4], 52.7 nM. In addition, the Ke turned out to be 3.68 nM in [6], 17.7 nM in assay [7] and 306 nM in assay [8]. Also, the Ratio in assay [5] was 3 and 5.

Turning to `Cc1ccc(-c2cn(Cc3ccccc3)c3c2C[C@@]2(O)C4Cc5ccc(O)c6c5[C@@]2(CCN4CC2CC2)[C@H]3O6)cc1`, the Ki is 108 nM in assay [10], 23.5 nM in assay [3] and 77.9 nM in assay [4]. For the same molecule, the Ke was 2.37 nM in [11] and 61.1 nM in assay [8]. For the same molecule, the Ratio in assay [12] was found to be 3.3. For the same molecule, the EC50 in assay [13] was 1360 nM.

Consider `Oc1ccc2c3c1O[C@H]1c4c(c(-c5ccccc5)cn4Cc4ccccc4)C[C@@]4(O)C(C2)N(CC2CC2)CC[C@]314`, for which the results for the Ki in assay [10], in assay [14] and in assay [4] were 120 nM, 13.7 nM and 16.8 nM, respectively.

In the case of `CCCN1CC[C@]23c4c5ccc(O)c4O[C@H]2c2c(c(-c4ccccc4)cn2Cc2ccccc2)C[C@@]3(O)C1C5`, the Ki in assay [10] was 191 nM; in [3] it was 21.2 nM; in assay [4], 40.1 nM. Further, the Ke came to 6.4 nM in [6], 45.3 nM in assay [7] and 210 nM in assay [8].
